Measured values published in ChEMBL document CHEMBL1143070, “Catechin gallates are NADP+-competitive inhibitors of glucose-6-phosphate dehydrogenase and other enzymes that employ NADP+ as a coenzyme” (Bioorg Med Chem, 2008).
Calls of active or inactive are those of the source. No cut-off for these calls is given here.

Experiments:
[1] = biological target: T1, Glucose-6-phosphate 1-dehydrogenase (Saccharomyces cerevisiae S288c, UniProt P11412); assay: Inhibition of yeast G6PD
T1 sequence (P11412 whole entry): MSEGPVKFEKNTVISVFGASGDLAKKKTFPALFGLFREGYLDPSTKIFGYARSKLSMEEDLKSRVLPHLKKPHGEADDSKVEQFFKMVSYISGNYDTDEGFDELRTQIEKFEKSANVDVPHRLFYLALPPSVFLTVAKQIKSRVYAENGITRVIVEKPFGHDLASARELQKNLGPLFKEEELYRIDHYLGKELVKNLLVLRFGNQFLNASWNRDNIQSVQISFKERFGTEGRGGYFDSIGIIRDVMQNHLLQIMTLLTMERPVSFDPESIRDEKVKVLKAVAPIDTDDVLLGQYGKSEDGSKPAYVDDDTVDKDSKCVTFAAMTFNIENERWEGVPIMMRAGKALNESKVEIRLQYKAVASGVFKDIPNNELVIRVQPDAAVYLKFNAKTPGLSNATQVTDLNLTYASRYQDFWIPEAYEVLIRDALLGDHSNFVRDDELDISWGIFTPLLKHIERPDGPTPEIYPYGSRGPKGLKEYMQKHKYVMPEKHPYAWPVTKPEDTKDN

[2] = Inhibition of IDH
3T3-L1 [3] = assay: (§1) Inhibition of G6PD-mediated NADPH production in mouse 3T3-L1 cells; format: cell-based
In short: (§2)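 Fully differentiated 3T3-L1 adipocytes were lysed in NETN buffer and spun at 4 °C; supernatants were used at once. 1.0 µg protein was incubated at 30 °C with inhibitor (DMSO <0.2% v/v) in 0.1 mol/L Tris pH 7.5, 150 mmol/L NaCl, 6 mmol/L MgCl2, 0.5 mmol/L G6P, 0.5 mmol/L 6-phosphogluconate and 0.25 mmol/L NADP+. Total NADPH production was normalized to Bradford protein. Values are means of three independent experiments.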

3T3-L1 [4] = assay: Ratio of IC50 for yeast G6PD to IC50 for G6PD-mediated NADPH production in mouse 3T3-L1 cells; format: cell-based
[5] = biological target: 6-phosphogluconate dehydrogenase, decarboxylating (Saccharomyces cerevisiae) (UniProt P38720); assay: Inhibition of 6PGD
6-phosphogluconate dehydrogenase, decarboxylating (Saccharomyces cerevisiae), sequence (P38720 whole entry, looked up): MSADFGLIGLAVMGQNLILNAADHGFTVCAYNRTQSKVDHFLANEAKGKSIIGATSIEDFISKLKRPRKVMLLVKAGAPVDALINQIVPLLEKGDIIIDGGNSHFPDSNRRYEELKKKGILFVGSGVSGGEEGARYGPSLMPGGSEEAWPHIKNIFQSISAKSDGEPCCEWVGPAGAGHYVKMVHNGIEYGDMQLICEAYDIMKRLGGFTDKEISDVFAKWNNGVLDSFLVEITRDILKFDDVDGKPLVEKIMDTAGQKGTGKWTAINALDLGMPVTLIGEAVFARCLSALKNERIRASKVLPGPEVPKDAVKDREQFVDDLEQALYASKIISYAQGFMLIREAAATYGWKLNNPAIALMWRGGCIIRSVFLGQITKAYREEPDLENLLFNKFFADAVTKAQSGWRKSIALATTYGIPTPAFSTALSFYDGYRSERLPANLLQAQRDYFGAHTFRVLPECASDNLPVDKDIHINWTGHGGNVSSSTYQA

[6] = as §1; format: cell-based; in short: as §2
Homo sapiens = assay: Plasma concentration in human at 50 mg, po; details: in vivo
3T3-L1 [7] = assay: Inhibition of G6PD-mediated NADPH production in mouse 3T3-L1 cells at above 100 umol/L; format: cell-based; in short: as §2

SMILES	IC50 [1] [µM]	IC50 [2] [µM]	Activity (3T3-L1 [3])	Ratio IC50 (3T3-L1 [4])	IC50 [5] [µM]	IC50 [6] [µM]	concentration (Homo sapiens) [nM]	inhibition (3T3-L1 [7]) [%]
Oc1cc(O)c2c(c1)O[C@@H](c1cc(O)c(O)c(O)c1)[C@H](O)C2 [(-)-GALLOCATECHIN]	> 1000	> 1000	inactive					
O=C(O[C@@H]1Cc2c(O)cc(O)cc2O[C@@H]1c1ccc(O)c(O)c1)c1cc(O)c(O)c(O)c1 [EPICATECHIN GALLATE]	0.18	10.8		100	1.21	25		
Oc1cc(O)c2c(c1)O[C@@H](c1ccc(O)c(O)c1)[C@H](O)C2 [(-)-CATECHIN]	> 1000	> 1000	inactive					
O=C(O[C@@H]1Cc2c(O)cc(O)cc2O[C@@H]1c1cc(O)c(O)c(O)c1)c1cc(O)c(O)c(O)c1 [EPIGALOCATECHIN GALLATE]	0.25	6.44		100	0.72	25	300	
C[C@]12CC[C@H](O)CC1=CC[C@@H]1[C@@H]2CC[C@]2(C)C(=O)CC[C@@H]12								40
Oc1cc(O)c2c(c1)O[C@H](c1ccc(O)c(O)c1)[C@H](O)C2 [(-)-EPICATECHIN]	> 1000	> 1000	inactive					
O=C(O[C@@H]1Cc2c(O)cc(O)cc2O[C@H]1c1cc(O)c(O)c(O)c1)c1cc(O)c(O)c(O)c1 [GALLOCATECHIN GALLATE]	0.23	2.72		100	1.45	25		
Oc1cccc(/C=N/NC(=S)N/N=C/c2cccc(O)c2O)c1O	56.4							
O=C(O[C@@H]1Cc2c(O)cc(O)cc2O[C@H]1c1ccc(O)c(O)c1)c1cc(O)c(O)c(O)c1 [(-)-CATECHINGALLATE]	0.24	6.62		100	1.28	25		
CCOc1cccc(-c2cc(C(=O)N/N=C/c3ccccc3O)[nH]n2)c1	21.8							
Oc1cc(O)c2c(c1)O[C@H](c1cc(O)c(O)c(O)c1)[C@H](O)C2 [EPIGALLOCATECHIN]	> 1000	> 1000	inactive					
